# Results pooled from the literature.
# Lines come from different studies, so protocols differ.
# Medium: plasma
SMILES,test system,conditions,quantity,result
O=C(Nc1cc(F)c(F)c(F)c1)c1ccc(F)c(S(=O)(=O)NCc2cccc(B(O)O)c2)c1,male Sprague-Dawley rat,"oral, 20 mg/kg",MRT(0-inf),1.25 h
CCc1cc(C(=O)NC)c2nccc(N3CCc4c(cc(Cn5ccnc5)cc4-c4cn(C)nc4C(F)(F)F)C3=O)c2c1,male Sprague-Dawley rat,"oral, 100 mg/kg, single dose",MRT(0-inf),3.8 h
N#Cc1ccc(Nc2nc(N)cc(Oc3c(F)cc(-c4ccc(C#N)cc4)cc3F)n2)cc1,Sprague-Dawley rat,"intravenous, 1 mg/kg",MRT(0-inf),1.56 h
O=C(c1cc(Cc2n[nH]c(=O)c3ccccc23)ccc1F)N1CCN(C(=O)C2CC2)CC1,female Sprague-Dawley rat,intravenous,MRT,1.52 h
COc1nc(-c2cc(C)c(N[C@@H](C)c3cc(F)cc(F)c3)nn2)ccc1-n1cnc(C)c1,male Sprague-Dawley rat,"oral, 5 mg/kg, single dose",MRT(0-t),6.87 h
COc1ccc(C(C)=O)c(O)c1,male Sprague-Dawley rat,"oral, 100 mg/kg",MRT(0-t),3.83 h
CCOC(=O)[C@@]12C[C@@H]1[C@@H](n1ccc3c(NC)nc(C#Cc4ccc(Cl)s4)nc31)[C@H](O)[C@@H]2O,male Sprague-Dawley rat,"intravenous, 0.5 mg/kg",MRT(0-t),1.29 h
Oc1c(Br)cc(Cl)c2cccnc12,Sprague-Dawley rat,"intravenous, 2 mg/kg",MRT,12.5 h
CCc1nc(C(N)=O)c(Nc2ccc(N3CCC(N4CCN(C)CC4)CC3)c(OC)c2)nc1NC1CCOCC1,male Sprague-Dawley rat,"oral, 10 mg/kg",MRT(0-inf),21.8 h
CCc1cc(OC)c2nccc(N3CCc4c(cc(Cn5ccnc5)cc4-c4cn(C)nc4C(F)(F)F)C3=O)c2c1,male Sprague-Dawley rat,"oral, 50 mg/kg",MRT(0-inf),2.7 h
CNCc1cc(-c2ccccc2F)n(S(=O)(=O)c2cccnc2)c1,Sprague-Dawley rat,"oral, 10 mg/kg",MRT(0-t),2.43 h
C#Cc1cccc(Nc2ncnc3cc(OCCOC)c(OCCOC)cc23)c1,male Sprague-Dawley rat,"oral, 12 mg/kg, single dose",MRT(0-inf),5.1 h
